Reference: ChEMBL document CHEMBL3232792, “Cyclic secondary sulfonamides: unusually good inhibitors of cancer-related carbonic anhydrase enzymes” (J Med Chem, 2014)

What was measured:
Carbonic anhydrase 9 = Carbonic anhydrase 9 (Homo sapiens, UniProt Q16790); experiment: Inhibition of human recombinant carbonic anhydrase 9 expressed in Escherichia coli by stopped flow CO2 hydration assay
Method in brief: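 Recombinant human CA IX produced in E. coli, used at 8.0 nM; CO2 hydration activity followed by stopped-flow. IC50 is taken from seven-concentration dose–response curves fitted by nonlinear least squares, mean of at least three determinations. Ki is derived by Cheng–Prusoff, Ki = IC50/(1 + [S]/Km), where [S] is the CO2 concentration used.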

Carbonic anhydrase 2 = Carbonic anhydrase 2 (Homo sapiens, UniProt P00918); experiment: Inhibition of human recombinant carbonic anhydrase 2 expressed in Escherichia coli by stopped flow CO2 hydration assay
Carbonic anhydrase 1 = Carbonic anhydrase 1 (Homo sapiens, UniProt P00915); experiment: Inhibition of human recombinant carbonic anhydrase 1 expressed in Escherichia coli by stopped flow CO2 hydration assay
[1] = biological target: Carbonic anhydrase 5A, mitochondrial (Homo sapiens, UniProt P35218)
Carbonic anhydrase 4 = Carbonic anhydrase 4 (Homo sapiens, UniProt P22748)
[2] = biological target: Carbonic anhydrase 5B, mitochondrial (Homo sapiens, UniProt Q9Y2D0)
Carbonic anhydrase 7 = Carbonic anhydrase 7 (Homo sapiens, UniProt P43166)
Carbonic anhydrase 7, sequence (P43166 whole entry): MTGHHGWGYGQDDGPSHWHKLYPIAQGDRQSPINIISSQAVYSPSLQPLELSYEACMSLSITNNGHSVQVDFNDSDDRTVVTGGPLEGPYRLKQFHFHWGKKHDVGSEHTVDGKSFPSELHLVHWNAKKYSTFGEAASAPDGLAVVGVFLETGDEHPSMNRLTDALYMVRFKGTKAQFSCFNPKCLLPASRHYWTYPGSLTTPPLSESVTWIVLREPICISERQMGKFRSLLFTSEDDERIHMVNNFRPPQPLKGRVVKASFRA

Carbonic anhydrase 1, sequence (P00915 whole entry): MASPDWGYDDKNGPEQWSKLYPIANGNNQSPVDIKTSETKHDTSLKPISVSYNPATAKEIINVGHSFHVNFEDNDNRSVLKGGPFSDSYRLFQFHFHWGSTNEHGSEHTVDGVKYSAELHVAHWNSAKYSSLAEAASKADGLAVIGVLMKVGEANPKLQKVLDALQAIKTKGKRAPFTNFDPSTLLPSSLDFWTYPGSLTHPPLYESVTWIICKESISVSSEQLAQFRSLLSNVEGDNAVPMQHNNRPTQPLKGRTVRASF
Carbonic anhydrase 4, sequence (P22748 whole entry): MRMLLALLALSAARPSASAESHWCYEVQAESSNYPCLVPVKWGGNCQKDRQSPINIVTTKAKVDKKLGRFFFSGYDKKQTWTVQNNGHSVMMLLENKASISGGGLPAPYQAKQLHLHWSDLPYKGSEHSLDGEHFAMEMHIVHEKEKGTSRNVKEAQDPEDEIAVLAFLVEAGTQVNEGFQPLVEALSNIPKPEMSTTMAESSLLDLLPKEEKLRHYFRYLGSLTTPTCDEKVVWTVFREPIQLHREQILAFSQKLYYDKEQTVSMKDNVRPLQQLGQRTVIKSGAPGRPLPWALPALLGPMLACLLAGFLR
Carbonic anhydrase 5A, mitochondrial, sequence (P35218 whole entry): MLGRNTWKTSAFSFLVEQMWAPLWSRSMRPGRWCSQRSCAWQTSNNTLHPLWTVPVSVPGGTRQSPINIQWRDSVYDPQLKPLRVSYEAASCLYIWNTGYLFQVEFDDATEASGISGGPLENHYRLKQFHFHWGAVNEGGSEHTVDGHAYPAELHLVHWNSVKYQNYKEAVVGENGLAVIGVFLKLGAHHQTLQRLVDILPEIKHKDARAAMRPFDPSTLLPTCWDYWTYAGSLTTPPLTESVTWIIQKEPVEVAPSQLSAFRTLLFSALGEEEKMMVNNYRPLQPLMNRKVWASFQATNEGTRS
Carbonic anhydrase 5B, mitochondrial, sequence (Q9Y2D0 whole entry): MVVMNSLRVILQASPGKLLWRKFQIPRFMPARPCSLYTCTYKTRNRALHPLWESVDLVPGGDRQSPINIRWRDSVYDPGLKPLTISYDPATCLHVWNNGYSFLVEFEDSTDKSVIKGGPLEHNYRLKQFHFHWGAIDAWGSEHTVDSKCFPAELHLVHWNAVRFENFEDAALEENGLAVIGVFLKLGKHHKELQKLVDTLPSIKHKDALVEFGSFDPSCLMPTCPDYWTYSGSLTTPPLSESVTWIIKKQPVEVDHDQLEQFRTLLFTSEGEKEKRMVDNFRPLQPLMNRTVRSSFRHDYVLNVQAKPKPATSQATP

In the case of `Nc1ccc2c(c1)S(=O)(=O)NC2=O`, the Ki (Carbonic anhydrase 9) is reported as 610 nM, the Ki (Carbonic anhydrase 2) is reported as over 50000 nM and the Ki (Carbonic anhydrase 1) is reported as over 50000 nM.
Compound `[N-]=[N+]=Nc1ccc2c(c1)S(=O)(=O)NC2=O` has a Ki (Carbonic anhydrase 9) of 466 nM.
With `O=C1NS(=O)(=O)c2cc(-n3cc(-c4ccccc4C(F)(F)F)nn3)ccc21` the Ki (Carbonic anhydrase 9) was 443 nM and the Ki (Carbonic anhydrase 2) was over 50000 nM.
`O=C1NS(=O)(=O)c2ccccc21` [SACCHARIN] showed a Ki [1] of 10100 nM, a Ki (Carbonic anhydrase 4) of 7920 nM and a Ki [2] of 7210 nM. For the same compound, the pKa (physchem) was 1.3 and the Ki (Carbonic anhydrase 7) was 10 nM.
`Cc1cc(-c2cn(-c3ccc4c(c3)S(=O)(=O)NC4=O)nn2)ccc1F` gave a Ki (Carbonic anhydrase 9) of 47.8 nM and a Ki (Carbonic anhydrase 1) of over 50000 nM.
`COc1ccc(-c2cn(-c3ccc4c(c3)S(=O)(=O)NC4=O)nn2)cc1` showed a Ki (Carbonic anhydrase 9) of 341 nM and a Ki (Carbonic anhydrase 2) of over 50000 nM.
`O=C1NS(=O)(=O)c2cc([N+](=O)[O-])ccc21` gave a Ki (Carbonic anhydrase 2) of over 50000 nM and a Ki (Carbonic anhydrase 1) of over 50000 nM.
For `O=C1NS(=O)(=O)c2cc(-n3cc(-c4ccccc4)nn3)ccc21`, the Ki (Carbonic anhydrase 9) was 484 nM and the Ki (Carbonic anhydrase 1) was over 50000 nM.
`O=C1NS(=O)(=O)c2cc(-n3cc(CO[C@@H]4O[C@H](CO)[C@@H](O)[C@H](O)[C@H]4O)nn3)ccc21` showed a Ki (Carbonic anhydrase 9) of 49.5 nM, a Ki (Carbonic anhydrase 2) of over 50000 nM and a Ki (Carbonic anhydrase 1) of over 50000 nM.
With `Cc1cccc(-c2cn(-c3ccc4c(c3)S(=O)(=O)NC4=O)nn2)c1` the Ki (Carbonic anhydrase 9) was 89.7 nM and the Ki (Carbonic anhydrase 1) was over 50000 nM.
Work on `COc1ccc(-c2cn(-c3ccc4c(c3)S(=O)(=O)NC4=O)nn2)c(C)c1` yielded a Ki (Carbonic anhydrase 9) of 95.7 nM and a Ki (Carbonic anhydrase 2) of over 50000 nM.
